Measurements published in ChEMBL document CHEMBL3739331, “Synthesis and Bioactivities of Kanamycin B-Derived Cationic Amphiphiles” (J Med Chem, 2015).
In brackets after ≈: the same amount, converted by molar mass. Activity calls are given as the source filed them. The rule behind the calls is not given here.

What was measured:
Klebsiella pneumoniae = experiment: Antibacterial activity against Klebsiella pneumoniae ATCC 27736 by microdilution method; format: functional
Procedure, shortened: (§1)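 Broth microdilution MIC against the named bacterial strain, reported in μg/mL; each determination run at least in duplicate.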

[1] = Activity of AAC(3)-4 (unknown origin) assessed as compound acetylation activity by Ellman's method
Bacillus subtilis = experiment: Antibacterial activity against Bacillus subtilis 168 by microdilution method; format: functional; settings: subsp. subtilis str. 168; procedure, shortened: as §1
Listeria monocytogenes = experiment: Antibacterial activity against Listeria monocytogenes ATCC 19115 by microdilution method; format: functional; procedure, shortened: as §1
Staphylococcus aureus [2] = experiment: Antibacterial activity against methicillin-resistant Staphylococcus aureus by microdilution method; format: functional
Procedure, shortened: (§2)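 Broth microdilution MIC, in μg/mL, against a panel of Gram-positive and Gram-negative strains. Run at least in duplicate.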

Staphylococcus aureus [3] = experiment: Antibacterial activity against Staphylococcus aureus ATCC 29213 by microdilution method; format: functional; procedure, shortened: as §1
Staphylococcus aureus [4] = experiment: Antibacterial activity against Staphylococcus aureus NRS382 (USA 100) by microdilution method; format: functional; procedure, shortened: as §1
Staphylococcus aureus [5] = experiment: Antibacterial activity against Staphylococcus aureus NRS383 (USA 200) by microdilution method; format: functional; procedure, shortened: as §1
Staphylococcus aureus [6] = experiment: Antibacterial activity against Staphylococcus aureus NRS385 (USA 300) by microdilution method; format: functional; procedure, shortened: as §2
Staphylococcus aureus [7] = experiment: Antibacterial activity against Staphylococcus aureus NRS22 (USA 600) by microdilution method; format: functional; procedure, shortened: as §1
[8] = system: Staphylococcus epidermidis; experiment: Antibacterial activity against Staphylococcus epidermidis ATCC 12228 by microdilution method; format: functional; procedure, shortened: as §1
Enterococcus = experiment: Antibacterial activity against vancomycin-resistant Enterococcus by microdilution method; format: functional; procedure, shortened: as §2
Acinetobacter baumannii = experiment: Antibacterial activity against Acinetobacter baumannii ATCC 19606 by microdilution method; format: functional; procedure, shortened: as §1
Enterobacter cloacae = experiment: Antibacterial activity against Enterobacter cloacae ATCC 13047 by microdilution method; format: functional; procedure, shortened: as §1
Escherichia coli = experiment: Antibacterial activity against Escherichia coli MC1061 by microdilution method; format: functional; procedure, shortened: as §2
Pseudomonas aeruginosa = experiment: Antibacterial activity against Pseudomonas aeruginosa ATCC 27853 by microdilution method; format: functional; procedure, shortened: as §1
Salmonella enterica = experiment: Antibacterial activity against Salmonella enterica ATCC 14028 by microdilution method; format: functional; procedure, shortened: as §1
[9] = system: Bacillus subtilis subsp. subtilis str. 168; experiment: Activity of Bacillus subtilis 168 APH(2'')-1a assessed as compound phosphorylation activity by Ellman's method
[10] = Activity of AAC(6')-1e/APH(2'')-1a (unknown origin) assessed as compound acetylation activity by Ellman's method
Serratia marcescens = experiment: Activity of Serratia marcescens AAC(6')-2d assessed as compound acetylation activity by Ellman's method
[11] = system: Mycobacterium tuberculosis; experiment: Activity of Mycobacterium tuberculosis AAC(2')-1c assessed as compound acetylation activity by Ellman's method
[12] = system: Mycobacterium tuberculosis; experiment: Activity of Mycobacterium tuberculosis Eis assessed as compound acetylation activity by Ellman's method
Candida albicans [13] = experiment: Antifungal activity against azole-resistant Candida albicans ATCC 10231 after 48 hrs by microbroth dilution method; format: functional; settings: ATCC 10231, 48 h
Procedure, shortened: (§3)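 Yeast MIC by broth microdilution, run in duplicate. The aminoglycoside compounds are read as MIC-0 (complete inhibition). Azoles are read as MIC-2 (50% inhibition).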

Candida albicans [14] = experiment: Antifungal activity against azole-resistant Candida albicans ATCC 64124 after 48 hrs by microbroth dilution method; format: functional; settings: ATCC 64124, 48 h; procedure, shortened: as §3
Candida albicans [15] = experiment: Antifungal activity against azole-susceptible Candida albicans ATCC MYA-2876 after 48 hrs by microbroth dilution method; format: functional; settings: ATCC MYA-2876, 48 h; procedure, shortened: as §3
Candida albicans [16] = experiment: Antifungal activity against azole-resistant Candida albicans ATCC 90819 after 48 hrs by microbroth dilution method; format: functional; settings: ATCC 90819, 48 h; procedure, shortened: as §3
Candida albicans [17] = experiment: Antifungal activity against azole-susceptible Candida albicans ATCC MYA-2310 after 48 hrs by microbroth dilution method; format: functional; settings: ATCC MYA-2310, 48 h; procedure, shortened: as §3
Candida albicans [18] = experiment: Antifungal activity against azole-resistant Candida albicans MYA-1237 after 48 hrs by microbroth dilution method; format: functional; settings: MYA-1237, 48 h; procedure, shortened: as §3
Candida albicans [19] = experiment: Antifungal activity against azole-resistant Candida albicans MYA-1003 after 48 hrs by microbroth dilution method; format: functional; settings: MYA-1003, 48 h; procedure, shortened: as §3
Aspergillus nidulans = experiment: Antifungal activity against Aspergillus nidulans ATCC 38163 after 48 hrs by microbroth dilution method; format: functional; settings: ATCC 38163, 48 h
Procedure, shortened: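 Filamentous fungus MIC by broth microdilution, run in duplicate. All compounds are read as MIC-0 (complete inhibition).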

[20] = system: Mycolicibacterium smegmatis; experiment: Antibacterial activity against Mycobacterium smegmatis MC2 155 by microdilution method; format: functional; settings: str. MC2 155; procedure, shortened: as §2

Structure (SMILES)	MIC (Klebsiella pneumoniae)	Activity [1]	MIC (Bacillus subtilis)	MIC (Listeria monocytogenes)	MIC (Staphylococcus aureus [2])	MIC (Staphylococcus aureus [3])	MIC (Staphylococcus aureus [4])	MIC (Staphylococcus aureus [5])	MIC (Staphylococcus aureus [6])	MIC (Staphylococcus aureus [7])	MIC [8]	MIC (Enterococcus)	MIC (Acinetobacter baumannii)	MIC (Enterobacter cloacae)	MIC (Escherichia coli)	MIC (Pseudomonas aeruginosa)	MIC (Salmonella enterica)	Activity [9]	Activity [10]	MIC (Aspergillus nidulans)	other results
CCCCCCCCCCCCS(=O)(=O)C[C@@H]1O[C@@H](O[C@@H]2[C@@H](O)[C@H](O[C@@H]3O[C@@H](CN)[C@H](O)[C@@H](O)[C@@H]3N)[C@@H](N)C[C@H]2N)[C@@H](O)[C@H](N)[C@H]1O (stereo in doubt)	128 µg/mL (≈ 183 µM)	inactive	> 128 µg/mL	4 µg/mL (≈ 5.72 µM)	64 µg/mL (≈ 91.4 µM)	128 µg/mL (≈ 183 µM)	64 µg/mL (≈ 91.4 µM)	32 µg/mL (≈ 45.7 µM)	64 µg/mL (≈ 91.4 µM)	32 µg/mL (≈ 45.7 µM)	> 128 µg/mL	32 µg/mL (≈ 45.7 µM)	128 µg/mL (≈ 183 µM)	> 128 µg/mL	> 128 µg/mL	16 µg/mL (≈ 22.9 µM)	64 µg/mL (≈ 91.4 µM)	inactive	inactive	3.9 µg/mL (≈ 5.57 µM)	Activity (Serratia marcescens): inactive; Activity [11]: inactive; Activity [12]: inactive; MIC (Candida albicans [13]): 31.2 µg/mL (≈ 44.6 µM); MIC (Candida albicans [14]): 31.2 µg/mL (≈ 44.6 µM); MIC (Candida albicans [15]): 31.2 µg/mL (≈ 44.6 µM); MIC (Candida albicans [16]): 62.5 µg/mL (≈ 89.3 µM); MIC (Candida albicans [17]): 62.5 µg/mL (≈ 89.3 µM); MIC (Candida albicans [18]): 62.5 µg/mL (≈ 89.3 µM); MIC (Candida albicans [19]): 62.5 µg/mL (≈ 89.3 µM)
CCCCCCCCCCCCCCS(=O)(=O)C[C@@H]1O[C@@H](O[C@@H]2[C@@H](O)[C@H](O[C@@H]3O[C@@H](CN)[C@H](O)[C@@H](O)[C@@H]3N)[C@@H](N)C[C@H]2N)[C@@H](O)[C@H](N)[C@H]1O (stereo in doubt)	> 128 µg/mL	inactive	> 128 µg/mL	2 µg/mL (≈ 2.75 µM)	128 µg/mL (≈ 176 µM)	128 µg/mL (≈ 176 µM)	64 µg/mL (≈ 87.9 µM)	128 µg/mL (≈ 176 µM)	128 µg/mL (≈ 176 µM)	64 µg/mL (≈ 87.9 µM)	> 128 µg/mL	32 µg/mL (≈ 44 µM)	> 128 µg/mL	> 128 µg/mL	> 128 µg/mL	32 µg/mL (≈ 44 µM)	128 µg/mL (≈ 176 µM)	inactive	inactive	1.95 µg/mL (≈ 2.68 µM)	Activity (Serratia marcescens): inactive; Activity [11]: inactive; Activity [12]: inactive; MIC (Candida albicans [13]): 3.9 µg/mL (≈ 5.36 µM); MIC (Candida albicans [14]): 3.9 µg/mL (≈ 5.36 µM); MIC (Candida albicans [15]): 3.9 µg/mL (≈ 5.36 µM); MIC (Candida albicans [16]): 7.8 µg/mL (≈ 10.7 µM); MIC (Candida albicans [17]): 7.8 µg/mL (≈ 10.7 µM); MIC (Candida albicans [18]): 7.8 µg/mL (≈ 10.7 µM); MIC (Candida albicans [19]): 7.8 µg/mL (≈ 10.7 µM)
OC(Cn1cncn1)(Cn1cncn1)c1ccc(F)cc1F [FLUCONAZOLE]	–	–	–	–	–	–	–	–	–	–	–	–	–	–	–	–	–	–	–	> 62.5 µg/mL	MIC50 (Candida albicans [13]): 62.5 µg/mL (≈ 204 µM); MIC50 (Candida albicans [14]): 125 µg/mL (≈ 408 µM); MIC50 (Candida albicans [15]): 15.6 µg/mL (≈ 50.9 µM); MIC50 (Candida albicans [16]): > 125 µg/mL; MIC50 (Candida albicans [17]): > 125 µg/mL; MIC50 (Candida albicans [18]): 62.5 µg/mL (≈ 204 µM); MIC50 (Candida albicans [19]): 62.5 µg/mL (≈ 204 µM)
CCC(C)n1ncn(-c2ccc(N3CCN(c4ccc(OCC5COC(Cn6cncn6)(c6ccc(Cl)cc6Cl)O5)cc4)CC3)cc2)c1=O (configuration not stated) [ITRACONAZOLE]	–	–	–	–	–	–	–	–	–	–	–	–	–	–	–	–	–	–	–	≤ 1.95 µg/mL	MIC50 (Candida albicans [13]): 0.5 µg/mL (≈ 0.709 µM); MIC50 (Candida albicans [14]): > 62.5 µg/mL; MIC50 (Candida albicans [15]): 7.8 µg/mL (≈ 11.1 µM); MIC50 (Candida albicans [16]): 31.2 µg/mL (≈ 44.2 µM); MIC50 (Candida albicans [18]): 31.2 µg/mL (≈ 44.2 µM); MIC50 (Candida albicans [19]): 31.2 µg/mL (≈ 44.2 µM)
NC[C@H]1O[C@H](O[C@H]2[C@H](O)[C@@H](O[C@H]3O[C@H](CO)[C@@H](O)[C@H](N)[C@H]3O)[C@H](N)C[C@@H]2N)[C@H](O)[C@@H](O)[C@@H]1O [KANAMYCIN]	16 µg/mL (≈ 33 µM)	–	2 µg/mL (≈ 4.13 µM)	128 µg/mL (≈ 264 µM)	128 µg/mL (≈ 264 µM)	> 128 µg/mL	> 128 µg/mL	> 128 µg/mL	> 128 µg/mL	> 128 µg/mL	1 µg/mL (≈ 2.06 µM)	> 128 µg/mL	4 µg/mL (≈ 8.26 µM)	2 µg/mL (≈ 4.13 µM)	8 µg/mL (≈ 16.5 µM)	> 128 µg/mL	16 µg/mL (≈ 33 µM)	–	–	–	MIC [20]: ≤ 0.25 µg/mL
